# Assay outcomes from PubChem.
# Only some compounds are listed: those with a hit (about 2.5% of all), similar ones and a draw of the others.
# TDP2 absorb = TDP2 (human) inhibition, absorbance primary screen; O95551; 370,000 tested, 0.34% active; AID 720702; recombinant TDP2, T5PNP hydrolysis, p-nitrophenol absorbance 415 nm; inhibition, % at 12.8 µM;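 active means inhibition above the mean of all tested compounds plus 3 SD, set per campaign, cut at about 25% in these data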;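 further: 0% = DMSO with enzyme and 100% = buffer with substrate but no TDP2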
#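 Incubation: 2 h at 37 °C; Test system: recombinant human TDP2; Quantity: enzyme 120 nM; Read-out basis: percent inhibition; Medium: 50 mM Tris-HCl pH 7.5 with Mg2+, KCl, DTT, BSA; Repeats: single replicate; Compound: 12.8 µM single point, 1% DMSO; Signal: epi absorbance; Reagent: 5 mM T5PNP chromogenic substrate; Benchmarks: no-enzyme high, DMSO-plus-enzyme low.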
# E coli Lon inh = inhibits E. coli Lon protease. P0A9M0. purified E. coli Lon protease, fluorescence polarization. inhibition, % at 7.94 µM. 360,000 tested, 0.42% active. AID 602123; in the data active means inhibition above about 13%, passing the limit was not always enough;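 further: 0% = enzyme with probe and DMSO and 100% = no enzyme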
# PAD4 FP inh = blocks human protein arginine deiminase 4; recombinant PAD4, RCA probe fluorescence polarization; inhibition, % at 6.36 µM; AID 485272; 330,000 tested, 0.41% active; Q9UM07;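 active means percent inhibition above a cutoff equal to the mean of all tested compounds plus 3 SD, cut at about 15% in these data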;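 further: 0% = PAD4 with RCA probe and DMSO and 100% = probe without PAD4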
# GSTO1 counter = counter-screen for RBBP9 inhibitors: inhibitors of human GSTO1; P78417; recombinant GSTO1, activity-based probe fluorescence polarization; inhibition, % at 5.96 µM; 300,000 tested, 1.1% active; AID 1974;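 active means inhibition above the campaign mean inhibition plus 3 SD, cut at about 35% in these data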;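 further: 0% = GSTO1-1 with DMSO and 100% = wells lacking GSTO1-1 enzyme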
# PRMT1 inh = PRMT1 (human) inhibition, primary screen. Q99873. recombinant PRMT1, activity-based probe fluorescence polarization. inhibition, % at 2.79 µM. 370,000 tested, 1.3% active. AID 652257;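 active means inhibition above about 21% made by adding two undisclosed values, limit read from the data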
# An asterisk follows results filed as active; . = no result shown.
SMILES,TDP2 absorb,E coli Lon inh,PAD4 FP inh,GSTO1 counter,PRMT1 inh
COc1ccc(-n2c(C)cc(C(=O)CCl)c2C)cc1,10,1,2,97*,2
O=Cc1ccc(-c2nc3ccccc3s2)o1,10,10,1,1,3
COc1ccc2c(c1)N[C@@](CCN1C(=O)c3ccccc3C1=O)(c1[nH]c3ccccc3c1CCN1C(=O)c3ccccc3C1=O)C2=O,-2,.,.,.,6
OCC1OC(n2cnc3c(=S)nc[nH]c32)CC1O (stereo unspecified),-7,-6,.,.,21*
CC(C)(C)c1cc[n+](/C(C(=S)Nc2ccccc2F)=C(/[O-])c2ccc3c(c2)OCCO3)cc1,8,-8,-2,-2,24*
Cc1ccc(S(=O)(=O)N(C)C[C@@H]2OCc3ccccc3-c3c(n(C)c4ccccc34)C(=O)N([C@H](C)CO)C[C@@H]2C)cc1,-8,2,.,.,7
C=CCn1c(SC)nccc1=O,2,-11,.,.,-4
CCc1cccc(NS(=O)(=O)c2ccc3c(c2)NC(=O)CO3)c1,-7,-1,-2,37*,-1
CN(C)C(=S)NC(=NCc1ccc([N+](=O)[O-])cc1)c1ccccc1,-6,0,-2,-1,22*
COC(=O)COc1ccc(/C=C2/NC(=O)N(CC(=O)OC)C2=O)cc1,-3,3,-1,0,2
Cc1ccc(SCc2[nH]nc3c2C(c2ccc(C)o2)C(C#N)=C(N)O3)cc1 (stereo unspecified),7,-3,13,37*,-1
Cc1oc(-c2ccccc2F)nc1CSCC(=O)NC1CCCC1,2,-2,1,6,24*
Cc1nc2sc(C(c3ccco3)N3CCC(C)CC3)c(O)n2n1 (stereo unspecified),-9,-5,4,8,22*
O=C1NC(=S)SC1=C1CCCC1,2,-6,1,23,24*
C=CCn1c(SCC(=O)c2ccc(Br)cc2)nnc1C(CC(C)C)NC(=O)c1cccs1 (stereo unspecified),6,4,1,36*,-1
COc1cccc2c1cc1c(=O)n(CC(=O)NCc3ccccn3)nc(C)n12,.,1,-5,-1,.
CCN(CC(=O)Nc1c(F)cccc1F)C(=O)CNC(=O)c1ccc2ccccc2c1,4,-5,0,.,0
CCOc1ccc(-n2c(SCC(=O)Nc3ccc(S(=O)(=O)Nc4cc(C)nc(C)n4)cc3)nnc2-c2ccco2)cc1,-11,.,.,.,-4
CC1(OC(=O)CCc2ccccc2)C(=O)C=C2C=C3CCCN3C=C2C1=O (stereo unspecified),8,-1,-11,36*,11
C=CCOC(=O)c1[nH]c2c(c1C)C(=O)CC(c1ccco1)C2 (stereo unspecified),.,.,-3,-5,.
CC[C@H]1C=C[C@@H](C(=O)NS(=O)(=O)c2ccc(C)cc2)N(C(C)=O)C1,3,.,.,.,10
COc1ccc(NC(=S)Nc2cccc(Cl)c2)cc1OC,5,-6,0,5,24*
Cc1ccc(NC(=O)C2=C(c3ccccc3)S(=O)(=O)CCS2(=O)=O)cc1,0,8,-9,-1,62*
COc1ccc(C(=O)NCc2ccc3c(c2)cc(C)n3C)cc1,-1,15*,2,0,12
CC1CCC(NC(=O)c2nn(C)c3c2CSc2ccccc2-3)CC1 (stereo unspecified),-11,-5,3,-4,22*
SMILES,TDP2 absorb,E coli Lon inh,PAD4 FP inh,GSTO1 counter,PRMT1 inh
COc1ccc(Cn2cc(COC(=O)NCCc3c[nH]c4ccccc34)nn2)cc1,11,.,.,.,0
Cn1c(=O)c2cc(S(=O)(=O)N3CCN(c4ccc(F)cc4)CC3)ccc2n(C)c1=O,-2,.,.,.,-1
CCOc1ccc(NC(=O)CSc2nccn(-c3ccc4c(c3)OCCO4)c2=O)cc1,-1,4,-4,10,22*
CCOC(=O)c1sc2nc(N3CCOCC3)c3c(c2c1N)CCCC3,3,-6,4,1,3
CC1(C(=O)Nc2cccc(NS(C)(=O)=O)c2)Cc2c(-c3ccc(C(N)=O)cc3)ccnc2O1 (stereo unspecified),-16,6,.,.,-4
CC(=O)c1cc2c(cc1NC(=O)CN1CCOCC1)OCO2,4,1,-6,5,5
Cc1ccc(SCc2[nH]nc3c2C(c2ccco2)C(C#N)=C(N)O3)cc1 (stereo unspecified),5,-4,-9,37*,2
CN(C)CCCN(C(=O)c1ccc(S(=O)(=O)N2CCc3ccccc32)cc1)c1nc2ccc(Cl)cc2s1,10,-9,9,-10,27*
